This is an account of results in ChEMBL document CHEMBL5030567, “Macrocyclic Inhibitors of HGF-Activating Serine Proteases Overcome Resistance to Receptor Tyrosine Kinase Inhibitors and Block Lung Cancer Progression” (J Med Chem, 2021).

A word on the IC50: it is the concentration needed to halve the response being measured. Broadly, the half-life is the time needed for the level to fall by half in the phase considered. Broadly, the fraction unbound is free concentration divided by total concentration.

The structures appear in SMILES notation. Calls of active or inactive are those of the source. Bounds are passed on as bounds.

Data set [1] in a line: Stability in human plasma assessed as half life. The format is ADME, cell-free.
Data set [2] is described as follows: Stability in mouse plasma assessed as half life. The format is ADME, cell-free.
In a further data set the target is Coagulation factor X (Homo sapiens, UniProt P00742). The data set can be described thus: Inhibition of recombinant C-terminal 10His-tagged human coagulation factor 10a (Leu24 to Lys488 residues) expressed in baculovirus infected Sf9 insect cells using Bz-Ile-Glu-Gly-Arg-pNA as substrate preincubated for 30 mins followed by substrate addition by chromogenic assay.

Data set [3] is described as follows: Half life in mouse plasma at 20 mg/kg, ip. The format is ADME, organism-based. As to conditions: for t1/2: in vivo, 20 mg/kg.
Data set [4] has as its target T1, Hepatocyte growth factor activator serine protease (Homo sapiens, UniProt Q04756).
T1 sequence (Q04756 whole entry): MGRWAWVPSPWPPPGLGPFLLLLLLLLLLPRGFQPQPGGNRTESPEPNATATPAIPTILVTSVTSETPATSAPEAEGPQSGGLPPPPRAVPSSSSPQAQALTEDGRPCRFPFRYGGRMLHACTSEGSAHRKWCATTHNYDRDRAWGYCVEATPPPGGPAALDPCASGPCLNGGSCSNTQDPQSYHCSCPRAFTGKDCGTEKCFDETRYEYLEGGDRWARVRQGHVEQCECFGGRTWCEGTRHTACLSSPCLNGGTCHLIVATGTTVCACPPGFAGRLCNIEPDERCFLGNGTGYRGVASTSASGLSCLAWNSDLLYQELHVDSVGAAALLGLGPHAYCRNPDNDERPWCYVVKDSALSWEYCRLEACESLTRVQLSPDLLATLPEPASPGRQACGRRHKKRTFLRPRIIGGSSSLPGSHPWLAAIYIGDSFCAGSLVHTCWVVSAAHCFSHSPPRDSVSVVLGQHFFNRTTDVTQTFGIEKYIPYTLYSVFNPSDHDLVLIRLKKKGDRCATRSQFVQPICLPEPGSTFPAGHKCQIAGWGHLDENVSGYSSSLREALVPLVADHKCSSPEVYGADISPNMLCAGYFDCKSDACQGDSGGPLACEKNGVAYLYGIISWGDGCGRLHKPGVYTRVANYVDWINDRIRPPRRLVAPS
Kind of data set: Inhibition of recombinant human HGFA serine protease domain using Boc-QLR-AMC as substrate preincubated for 30 mins followed by substrate addition by fluorescence based assay. The essentials: (§1)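 Inhibitor in 11-point serial dilution (0-20 µM final, 2% DMSO) pre-incubated 30 min at room temperature with enzyme in TNC buffer (25 mM Tris, 150 mM NaCl, 5 mM CaCl2, 0.01% Triton X-100, pH 8). […] Hepsin activated beforehand 24 h at 37°C. Fluorescence ex 380/em 460 nm kinetic; four-parameter fit of velocities; mean of three experiments.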

Data set [5] relates to NCI-H596. The data set can be described thus: Antitumor activity against human NCI-H596 cells xenografted in hHGF knock in NSG mouse assessed as tumor growth inhibition at 40 mg/kg, po administered daily for 25 days. The format is functional, organism-based. As to conditions: time 25.0 day. The essentials: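 Prevention design in female hHGF-KI NSG mice injected with ten million H596 cells. Oral dosing at 40 mg/kg daily began immediately after injection and ran for 25 days. Tumor growth tracked, n=3-5 per group, Dunnett's test versus control.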

Data set [6] has as its system NCI-H596. Kind of data set: Inhibition of pro-HGF stimulated cell growth in human H596 cells at 500 nM by ELISA. The format is functional, cell-based.
For data set [7], the system named is NCI-H596. Kind of data set: Antitumor activity against human NCI-H596 cells xenografted in hHGF knock in NSG mouse assessed as tumor growth inhibition at 40 mg/kg, po administered daily for 14 to 16 days. The format is functional, organism-based. As to conditions: time 14-16 day. The essentials: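 Female hHGF-KI NSG mice given 2 million H596 cells, or males given 0.5 million. Dosing started at tumor volume ~40 or ~350 mm3. Daily oral dosing at 40 mg/kg for 16 or 14 days. Tumor growth compared with control-treated mice by ANOVA with Dunnett's test, n=3-6 per group.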
A general note: Xenograft models place foreign cells or tissue in a host animal.

Another data set has as its system EBC-1. The data set can be described thus: Cytotoxicity against human EBC-1 cells assessed as reduction in cell viability preincubated with pro-HGF for 24 hrs followed by compound addition and measured after 48 hrs by CellTiter-Glo assay. The format is functional, cell-based. Background: ATP-based viability assays read luminescence as a measure of living cells.

Data set [8] concerns NCI-H596. The data set can be described thus: Inhibition of pro-HGF stimulated cell growth in human H596 cells at […] by ELISA. As to conditions: dose 33.3 µM. The format is functional, cell-based. In general terms: ELISA stands for enzyme-linked immunosorbent assay.
A further data set has as its target Prothrombin (Homo sapiens, UniProt P00734). The data set can be described thus: Inhibition of recombinant thrombin (unknown origin) using D-Phe-Pip-Arg-pNA as substrate preincubated for 30 mins followed by substrate addition by chromogenic assay.
The nature of data set [9]: Plasma protein binding in mouse assessed as unbound fraction. The format is ADME, cell-free.
Data set [10] deals with T2, Suppressor of tumorigenicity 14 protein (Homo sapiens, UniProt Q9Y5Y6).
T2 sequence (Q9Y5Y6 whole entry): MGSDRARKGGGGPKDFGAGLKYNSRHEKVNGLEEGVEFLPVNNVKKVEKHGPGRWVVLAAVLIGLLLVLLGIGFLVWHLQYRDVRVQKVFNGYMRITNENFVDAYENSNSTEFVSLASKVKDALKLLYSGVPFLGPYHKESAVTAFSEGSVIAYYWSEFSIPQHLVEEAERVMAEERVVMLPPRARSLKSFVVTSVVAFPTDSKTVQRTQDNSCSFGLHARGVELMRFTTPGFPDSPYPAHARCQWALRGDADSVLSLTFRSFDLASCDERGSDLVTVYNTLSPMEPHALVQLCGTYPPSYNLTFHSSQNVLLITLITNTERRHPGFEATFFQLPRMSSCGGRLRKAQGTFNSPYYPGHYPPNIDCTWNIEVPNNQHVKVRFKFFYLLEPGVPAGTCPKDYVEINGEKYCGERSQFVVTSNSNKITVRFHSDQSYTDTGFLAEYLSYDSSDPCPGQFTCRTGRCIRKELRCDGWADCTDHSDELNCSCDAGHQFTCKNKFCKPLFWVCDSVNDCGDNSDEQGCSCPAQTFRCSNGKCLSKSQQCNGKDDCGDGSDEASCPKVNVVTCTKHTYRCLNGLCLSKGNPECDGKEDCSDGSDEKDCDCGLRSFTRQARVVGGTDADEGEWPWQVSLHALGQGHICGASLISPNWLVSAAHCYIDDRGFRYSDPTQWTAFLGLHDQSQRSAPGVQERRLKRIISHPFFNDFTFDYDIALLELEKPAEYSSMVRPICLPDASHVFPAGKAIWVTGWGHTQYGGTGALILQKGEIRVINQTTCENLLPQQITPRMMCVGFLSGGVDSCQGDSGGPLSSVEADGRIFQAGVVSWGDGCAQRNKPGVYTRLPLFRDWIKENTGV
Kind of data set: Inhibition of recombinant human N-terminal met-His6-tagged matriptase catalytic domain (Gly596 to Val855 residues) expressed in Escherichia coli using Boc-QAR-AMC as substrate preincubated for 30 mins followed by substrate addition by fluorescence based assay. The essentials:
as §1

The next data set concerns the target Serine protease hepsin (Homo sapiens, UniProt P05981). The data set can be described thus: Inhibition of recombinant human C-terminal 10-His tagged hepsin (Arg45 to Leu417) expressed in mouse myeloma cells using Boc-QAR-AMC as substrate preincubated for 30 mins followed by substrate addition by fluorescence based assay. The format is single protein. The essentials:
as §1

The next data set has as its system HCC827. The data set can be described thus: Cytotoxicity against human HCC827 cells assessed as reduction in cell viability at 20 nM after 72 hrs in presence of pro-HGF by crystal violet staining based assay. The format is functional. The essentials:
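HCC827 cells treated with gefitinib (20 nM) with or without pro-HGF (100 ng/ml) and with compound (0.1-1 µM). Viability by crystal violet staining after 72 h. Means±S.E.M., n=3-5; one-way ANOVA with Dunnett's test versus gefitinib plus pro-HGF.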

Consider `CC(=O)N[C@H]1CC(=O)NCCCC[C@@H](C(=O)N[C@@H](CCCNC(=N)N)C(=O)c2nc3ccccc3s2)NC(=O)[C@H](C(C)C)NC1=O`, for which the t1/2 in [1] and in data set [2] was > 4.818 h each time.

Regarding `CC(=O)N[C@H]1CC(=O)NCCCC[C@@H](C(=O)N[C@@H](CCCNC(=N)N)C(=O)c2nc3ccccc3s2)NC(=O)[C@H](CC(N)=O)NC1=O`, the t1/2 in [1] and in data set [2] was > 4.818 h throughout.

As for `CC(=O)N[C@H]1CC(=O)NCCCC[C@@H](C(=O)N[C@@H](CCCNC(=N)N)C(=O)c2nc3ccccc3s2)NC(=O)CNC1=O`, the t1/2 in [1] and in data set [2] was > 4.818 h each time.

`CC(=O)N[C@H]1CC(=O)NCCCC[C@@H](C(=O)N[C@@H](CCCNC(=N)N)C(=O)c2nc3ccccc3s2)NC(=O)[C@H](C)NC1=O`: at Coagulation factor X, the 50% inhibitory concentration (IC50) is > 20 µM. In addition, the results for the t1/2 in data set [1] and in data set [2] were 3.602 h and 4.353 h, respectively.

Regarding `CSCC[C@@H]1NC(=O)[C@@H](NC(C)=O)CC(=O)NCCCC[C@@H](C(=O)N[C@@H](CCCNC(=N)N)C(=O)c2nc3ccccc3s2)NC1=O`, the t1/2 in [1] and in data set [2] was > 4.818 h each time.

Take `CC(=O)N[C@H]1CC(=O)NCCCC[C@@H](C(=O)N[C@@H](CCCNC(=N)N)C(=O)c2nc3ccccc3s2)NC(=O)[C@H](CCC(N)=O)NC1=O`: the half-inhibitory concentration (IC50) on Coagulation factor X was > 20 µM. Moreover, the t1/2 in data set [1] and in data set [2] was > 4.818 h throughout.

Consider `CC(=O)N[C@H]1CC(=O)N(C)CCCC[C@@H](C(=O)N[C@@H](CCCNC(=N)N)C(=O)c2nc3ccccc3s2)NC(=O)[C@H](CC(C)C)NC1=O`, for which the t1/2 in data set [1] and in [2] was > 4.82 h in each case. The half-life in data set [3] (plasma) is 0.553 h. In addition, the 50% inhibitory concentration (IC50) in data set [4] was 12 µM.

With `CC(=O)N[C@H]1CC(=O)NCCCC[C@@H](C(=O)N[C@@H](CCCNC(=N)N)C(=O)c2nccs2)NC(=O)[C@H](CC(C)C)NC1=O`, the t1/2 in [1] and in [2] was > 4.818 h throughout. In data set [4], the IC50 is > 20 µM.

As to `Cn1cc(-c2ccc3nnc(C(F)(F)c4ccc5ncccc5c4)n3n2)cn1`, the outcome in the data set with NCI-H596 [5] and in the data set on NCI-H596 [7] was Active. The inhibition entry in the data set on NCI-H596 [6] was “Active”. The result in the data set with EBC-1 was inactive.

With `N=C(N)Nc1ccc(C(=O)Oc2ccc3cc(C(=N)N)ccc3c2)cc1`, in the data set on NCI-H596 [8], the inhibition entry was “Active”.

With `CC(=O)N[C@H]1CCCCNC(=O)CC[C@@H](C(=O)N[C@@H](CCCNC(=N)N)C(=O)c2nc3ccccc3s2)NC(=O)[C@H](CC(C)C)NC1=O`, the t1/2 was > 4.82 h in [1], 0.71 h in [3] and 4.57 h in data set [2]. Also, the IC50 on Prothrombin is > 20 µM. In data set [9], the fraction unbound stood at 0.184.

As for `CC(=O)N[C@H]1CC(=O)NCCCC[C@@H](C(=O)N[C@@H](CCCNC(=N)N)C(=O)c2nc3ccccc3s2)NC(=O)[C@H]([C@@H](C)O)NC1=O`, the half-inhibitory concentration (IC50) in data set [10] is 0.0037 µM; on Coagulation factor X it was 13.3 µM; at Serine protease hepsin, 0.0058 µM; in [4], 11.8 µM. Further, the t1/2 in data set [1] was found to be 4.142 h; in data set [2] it was 3.21 h.

As for `COc1cc2ncnc(Nc3ccc(F)c(Cl)c3)c2cc1OCCCN1CCOCC1`, the outcome in the data set on HCC827 was inactive.

Consider `CC(=O)N[C@H]1CCCCNC(=O)C[C@@H](C(=O)N[C@@H](CCCNC(=N)N)C(=O)c2nc3ccccc3s2)NC(=O)[C@H](CC(C)C)NC1=O`, for which the IC50 in data set [10] was 0.02 µM; on Prothrombin, > 20 µM; in data set [4], > 20 µM. Moreover, the t1/2 is > 4.82 h in [1] and 2.97 h in data set [2]. Also, in [9], the fraction unbound was determined as 0.853.

Turning to `CC(=O)N[C@H]1CC(=O)NCCCC[C@@H](C(=O)N[C@@H](CCCNC(=N)N)C(=O)c2nc3ccccc3s2)NC(=O)[C@H](Cc2ccccc2)NC1=O`, at Serine protease hepsin, the half-maximal inhibitory concentration (IC50) is 0.017 µM. The t1/2 in data set [1] was > 4.818 h; in data set [3], 1.61 h; in data set [2], > 4.818 h.

For `CC(=O)N[C@H]1CC(=O)NCCCC[C@@H](C(=O)N[C@@H](CCCNC(=N)N)C(=O)c2nc3ccccc3s2)NC(=O)[C@H](Cc2ccc(O)cc2)NC1=O`, the t1/2 in data set [1] is > 4.818 h; in [2], 4.613 h. For the same molecule, the IC50 in data set [4] is > 20 µM.

Consider `CC(=O)N[C@H]1CCCCNC(=O)CC[C@@H](C(=O)N[C@@H](CCCNC(=N)N)C(=O)c2nc3ccccc3s2)NC(=O)[C@H](CCCNC(=N)N)NC1=O`, for which the IC50 on Coagulation factor X was 0.155 µM; on Prothrombin it was > 20 µM. In addition, the figures for the t1/2 in [1] and in [2] were 2.52 h and 2.6 h, respectively. The fraction unbound in [9] is 0.259.
